In ChEMBL document CHEMBL4689842, “EUbOPEN Chemogenomics Library wave 1” (2021):

Tested on: U2OS
Assay: Multiplex assay against U2OS
Type: toxicity, cell-based
Details: human
Outline: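 Phenotypes for tubulin, mitochondrial mass and membrane permeability are expressed as per cents of healthy-nucleus cells. Cells were stained live at seeding with Hoechst33342, BioTracker Green Microtubule Cytoskeleton Dye, MitoTracker Red and Annexin V Alexa Fluor 680, then imaged after compound addition on a CQ1 microscope at 37°C and 5% CO2. Machine-learning gating in CellPathfinder separated Hoechst high-intensity objects from normal cells, divided normal cells by nuclear state (healthy, pyknosed, fragmented) and divided pyknosed cells into mitotic or apoptotic.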

[1] = 12 h, 1 µM, compound concentration 1 uM, replicate 1
[2] = 12 h, 1 µM, compound concentration 1 uM, replicate 2
[3] = 12 h, 10 µM, compound concentration 10 uM, replicate 1
[4] = 12 h, 10 µM, compound concentration 10 uM, replicate 2
[5] = 24 h, 1 µM, compound concentration 1 uM, replicate 1
[6] = 24 h, 1 µM, compound concentration 1 uM, replicate 2
[7] = 24 h, 10 µM, compound concentration 10 uM, replicate 1
[8] = 24 h, 10 µM, compound concentration 10 uM, replicate 2

`CC(C)CC(=O)Nc1[nH]nc2c1CN(C(=O)C1CCN(C)CC1)C2(C)C` [PHA-793887] was tested, and the “Population Apoptotic (%)” value [1] was 25%, the “Population Fragmented Nuclei (%)” value [1] was 3% and the “Population Healthy Nuclei (%)” value [1] was 92%. For the same compound, the “Population Hoechst High Intensity Objects (%)” value [1] was 1%, the “Population Membrane Permeable-Phenotype (%)” value [1] was 8% and the “Population Mitochondria Different-Phenotype (%)” value [1] was 30%. For the same compound, the “Population Mitotic Cells (%)” value [1] was 75%, the “Population Normal (%)” value [1] was 98% and the “Population Tubulin-Different-Phenotype (%)” value [1] was 30%. For the same compound, the “Total Cell Count” value [1] was 161, the “Population Apoptotic (%)” value [2] was 20% and the “Population Fragmented Nuclei (%)” value [2] was 8%. The “Population Healthy Nuclei (%)” value [2] was 87%, the “Population Hoechst High Intensity Objects (%)” value [2] was 11% and the “Population Membrane Permeable-Phenotype (%)” value [2] was 9%. For the same compound, the “Population Mitochondria Different-Phenotype (%)” value [2] was 39%, the “Population Mitotic Cells (%)” value [2] was 80% and the “Population Normal (%)” value [2] was 88%. For the same compound, the “Population Pyknosed Nuclei (%)” value [2] was 4%, the “Population Tubulin-Different-Phenotype (%)” value [2] was 35% and the “Total Cell Count” value [2] was 87. For the same compound, the “Population Apoptotic (%)” value [3] was 72%, the “Population Fragmented Nuclei (%)” value [3] was 17% and the “Population Healthy Nuclei (%)” value [3] was 68%. For the same compound, the “Population Hoechst High Intensity Objects (%)” value [3] was 3%, the “Population Membrane Permeable-Phenotype (%)” value [3] was 12% and the “Population Mitochondria Different-Phenotype (%)” value [3] was 29%. The “Population Mitotic Cells (%)” value [3] was 28%, the “Population Normal (%)” value [3] was 96% and the “Population Pyknosed Nuclei (%)” value [3] was 13%. The “Population Tubulin-Different-Phenotype (%)” value [3] was 32%, the “Total Cell Count” value [3] was 188 and the “Population Apoptotic (%)” value [4] was 50%. The “Population Fragmented Nuclei (%)” value [4] was 11%, the “Population Healthy Nuclei (%)” value [4] was 78% and the “Population Hoechst High Intensity Objects (%)” value [4] was 14%. The “Population Membrane Permeable-Phenotype (%)” value [4] was 21%, the “Population Mitochondria Different-Phenotype (%)” value [4] was 34% and the “Population Mitotic Cells (%)” value [4] was 50%. For the same compound, the “Population Normal (%)” value [4] was 85%, the “Population Pyknosed Nuclei (%)” value [4] was 10% and the “Population Tubulin-Different-Phenotype (%)” value [4] was 26%. The “Total Cell Count” value [4] was 136, the “Population Apoptotic (%)” value [5] was 22% and the “Population Fragmented Nuclei (%)” value [5] was 5%. The “Population Healthy Nuclei (%)” value [5] was 91%, the “Population Hoechst High Intensity Objects (%)” value [5] was 1% and the “Population Membrane Permeable-Phenotype (%)” value [5] was 3%. The “Population Mitochondria Different-Phenotype (%)” value [5] was 24%, the “Population Mitotic Cells (%)” value [5] was 77% and the “Population Normal (%)” value [5] was 98%. The “Population Pyknosed Nuclei (%)” value [5] was 3%, the “Population Tubulin-Different-Phenotype (%)” value [5] was 29% and the “Total Cell Count” value [5] was 148. For the same compound, the “Population Apoptotic (%)” value [6] was 50%, the “Population Fragmented Nuclei (%)” value [6] was 9% and the “Population Healthy Nuclei (%)” value [6] was 85%. For the same compound, the “Population Hoechst High Intensity Objects (%)” value [6] was 2%, the “Population Membrane Permeable-Phenotype (%)” value [6] was 9% and the “Population Mitochondria Different-Phenotype (%)” value [6] was 43%. The “Population Mitotic Cells (%)” value [6] was 50%, the “Population Normal (%)” value [6] was 97% and the “Population Pyknosed Nuclei (%)” value [6] was 4%. The “Population Tubulin-Different-Phenotype (%)” value [6] was 34%, the “Total Cell Count” value [6] was 82 and the “Population Apoptotic (%)” value [7] was 72%. The “Population Fragmented Nuclei (%)” value [7] was 9%, the “Population Healthy Nuclei (%)” value [7] was 73% and the “Population Hoechst High Intensity Objects (%)” value [7] was 4%. For the same compound, the “Population Membrane Permeable-Phenotype (%)” value [7] was 24%, the “Population Mitochondria Different-Phenotype (%)” value [7] was 45% and the “Population Mitotic Cells (%)” value [7] was 27%. For the same compound, the “Population Normal (%)” value [7] was 95%, the “Population Pyknosed Nuclei (%)” value [7] was 17% and the “Population Tubulin-Different-Phenotype (%)” value [7] was 33%. For the same compound, the “Total Cell Count” value [7] was 287, the “Population Apoptotic (%)” value [8] was 55% and the “Population Fragmented Nuclei (%)” value [8] was 19%. For the same compound, the “Population Healthy Nuclei (%)” value [8] was 69%, the “Population Hoechst High Intensity Objects (%)” value [8] was 16% and the “Population Membrane Permeable-Phenotype (%)” value [8] was 21%. For the same compound, the “Population Mitochondria Different-Phenotype (%)” value [8] was 36%, the “Population Mitotic Cells (%)” value [8] was 44% and the “Population Normal (%)” value [8] was 83%. The “Population Pyknosed Nuclei (%)” value [8] was 10%, the “Population Tubulin-Different-Phenotype (%)” value [8] was 29% and the “Total Cell Count” value [8] was 172.
With `C=CC(=O)Nc1cccc(Sc2nc(Nc3ccc(N4CCN(C)CC4)cc3)ncc2Cl)c1` the “Population Apoptotic (%)” value [1] was 99%, the “Population Fragmented Nuclei (%)” value [1] was 5% and the “Population Healthy Nuclei (%)” value [1] was 3%. For the same compound, the “Population Hoechst High Intensity Objects (%)” value [1] was 10%, the “Population Membrane Permeable-Phenotype (%)” value [1] was 100% and the “Population Mitochondria Different-Phenotype (%)” value [1] was 100%. The “Population Mitotic Cells (%)” value [1] was 0%, the “Population Normal (%)” value [1] was 89% and the “Population Pyknosed Nuclei (%)” value [1] was 91%. For the same compound, the “Population Tubulin-Different-Phenotype (%)” value [1] was 100%, the “Total Cell Count” value [1] was 197 and the “Population Apoptotic (%)” value [2] was 95%. For the same compound, the “Population Fragmented Nuclei (%)” value [2] was 16%, the “Population Healthy Nuclei (%)” value [2] was 11% and the “Population Hoechst High Intensity Objects (%)” value [2] was 14%. The “Population Mitotic Cells (%)” value [2] was 5%, the “Population Normal (%)” value [2] was 85% and the “Population Pyknosed Nuclei (%)” value [2] was 71%. For the same compound, the “Total Cell Count” value [2] was 119, the “Population Apoptotic (%)” value [3] was 28% and the “Population Fragmented Nuclei (%)” value [3] was 5%. For the same compound, the “Population Healthy Nuclei (%)” value [3] was 83%, the “Population Hoechst High Intensity Objects (%)” value [3] was 1% and the “Population Membrane Permeable-Phenotype (%)” value [3] was 32%. For the same compound, the “Population Mitochondria Different-Phenotype (%)” value [3] was 11%, the “Population Mitotic Cells (%)” value [3] was 71% and the “Population Normal (%)” value [3] was 98%. The “Population Pyknosed Nuclei (%)” value [3] was 10%, the “Population Tubulin-Different-Phenotype (%)” value [3] was 25% and the “Total Cell Count” value [3] was 175. For the same compound, the “Population Apoptotic (%)” value [4] was 44%, the “Population Fragmented Nuclei (%)” value [4] was 8% and the “Population Healthy Nuclei (%)” value [4] was 82%. For the same compound, the “Population Hoechst High Intensity Objects (%)” value [4] was 14%, the “Population Membrane Permeable-Phenotype (%)” value [4] was 25% and the “Population Mitochondria Different-Phenotype (%)” value [4] was 10%. The “Population Mitotic Cells (%)” value [4] was 55%, the “Population Normal (%)” value [4] was 85% and the “Population Pyknosed Nuclei (%)” value [4] was 8%. For the same compound, the “Population Tubulin-Different-Phenotype (%)” value [4] was 33%, the “Total Cell Count” value [4] was 115 and the “Population Apoptotic (%)” value [5] was 96%. For the same compound, the “Population Fragmented Nuclei (%)” value [5] was 10%, the “Population Hoechst High Intensity Objects (%)” value [5] was 7% and the “Population Mitochondria Different-Phenotype (%)” value [5] was 96%. The “Population Mitotic Cells (%)” value [5] was 3%, the “Population Normal (%)” value [5] was 92% and the “Population Pyknosed Nuclei (%)” value [5] was 50%. The “Total Cell Count” value [5] was 237, the “Population Apoptotic (%)” value [6] was 100% and the “Population Fragmented Nuclei (%)” value [6] was 21%. The “Population Healthy Nuclei (%)” value [6] was 38%, the “Population Hoechst High Intensity Objects (%)” value [6] was 15% and the “Population Membrane Permeable-Phenotype (%)” value [6] was 100%. The “Population Mitochondria Different-Phenotype (%)” value [6] was 100%, the “Population Mitotic Cells (%)” value [6] was 0% and the “Population Normal (%)” value [6] was 84%. For the same compound, the “Population Pyknosed Nuclei (%)” value [6] was 40%, the “Population Tubulin-Different-Phenotype (%)” value [6] was 100% and the “Total Cell Count” value [6] was 127. For the same compound, the “Population Apoptotic (%)” value [7] was 42%, the “Population Fragmented Nuclei (%)” value [7] was 6% and the “Population Healthy Nuclei (%)” value [7] was 82%. For the same compound, the “Population Hoechst High Intensity Objects (%)” value [7] was 1%, the “Population Membrane Permeable-Phenotype (%)” value [7] was 24% and the “Population Mitochondria Different-Phenotype (%)” value [7] was 13%. For the same compound, the “Population Mitotic Cells (%)” value [7] was 57%, the “Population Normal (%)” value [7] was 98% and the “Population Pyknosed Nuclei (%)” value [7] was 11%. For the same compound, the “Population Tubulin-Different-Phenotype (%)” value [7] was 18%, the “Total Cell Count” value [7] was 158 and the “Population Apoptotic (%)” value [8] was 72%. For the same compound, the “Population Fragmented Nuclei (%)” value [8] was 7%, the “Population Hoechst High Intensity Objects (%)” value [8] was 12% and the “Population Membrane Permeable-Phenotype (%)” value [8] was 23%. The “Population Mitochondria Different-Phenotype (%)” value [8] was 15%, the “Population Mitotic Cells (%)” value [8] was 27% and the “Population Normal (%)” value [8] was 87%. The “Population Pyknosed Nuclei (%)” value [8] was 9%, the “Population Tubulin-Different-Phenotype (%)” value [8] was 22% and the “Total Cell Count” value [8] was 103.
